Measured values published in ChEMBL document CHEMBL3244244, “Folate analogues altered in the C9-N10 bridge region: 11-thiohomofolic acid” (J Med Chem, 1979).
In brackets after ≈: the same amount, converted by molar mass. Activity calls are given as the source filed them. The rule behind the calls is not given here.

What was measured:
[1] = system: Enterococcus faecium; assay: Antifolate activity against Streptococcus faecium ATCC 8043 assessed as growth inhibition; type: functional, organism-based; conditions: for IC50: read-out: I50
[2] = system: Lacticaseibacillus casei; assay: Antifolate activity against Lactobacillus casei ATCC 7469 assessed as growth inhibition; type: functional, organism-based
[3] = biological target: Dihydrofolate reductase (Lactobacillus casei) (UniProt P00381); assay: Activity of Lactobacillus casei DHFR; conditions: Lacticaseibacillus casei
In short: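 The 7,8-dihydro form of the test folate analogue replaced the natural substrate in the previously described L. casei DHFR assay medium.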

[4] = biological target: Dihydrofolate reductase (Lactobacillus casei) (UniProt P00381); assay: Inhibition of Lactobacillus casei DHFR; conditions: Lacticaseibacillus casei
[5] = system: Enterococcus faecium; assay: Antifolate activity against Streptococcus faecium ATCC 8043 assessed as growth inhibition at 1.6 ug/ml; type: functional, organism-based
In short: (§1)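 Bacterial growth was run in each organism's own assay medium by earlier-reported methods, with test agent at 1.6 μg/mL.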

[6] = biological target: T1, Thymidylate synthase (Lactobacillus casei) (UniProt P00469); assay: Inhibition of Lactobacillus casei thymidylate synthase; conditions: Lacticaseibacillus casei
T1 sequence (whole entry): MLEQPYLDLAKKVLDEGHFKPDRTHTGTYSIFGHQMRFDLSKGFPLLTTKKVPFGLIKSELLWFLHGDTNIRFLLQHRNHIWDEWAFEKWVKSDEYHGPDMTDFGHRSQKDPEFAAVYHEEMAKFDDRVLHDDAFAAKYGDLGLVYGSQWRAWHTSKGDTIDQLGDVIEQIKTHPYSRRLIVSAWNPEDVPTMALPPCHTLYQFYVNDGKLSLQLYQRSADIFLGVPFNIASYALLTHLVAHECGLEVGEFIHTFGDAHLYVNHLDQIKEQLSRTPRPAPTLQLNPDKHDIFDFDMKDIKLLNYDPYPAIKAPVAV

[7] = system: Lacticaseibacillus casei; assay: Antifolate activity against Lactobacillus casei ATCC 7469 assessed as growth inhibition at 1.6 ug/ml; type: functional, organism-based; in short: as §1

Dihydrofolate reductase (Lactobacillus casei), sequence (P00381 whole entry): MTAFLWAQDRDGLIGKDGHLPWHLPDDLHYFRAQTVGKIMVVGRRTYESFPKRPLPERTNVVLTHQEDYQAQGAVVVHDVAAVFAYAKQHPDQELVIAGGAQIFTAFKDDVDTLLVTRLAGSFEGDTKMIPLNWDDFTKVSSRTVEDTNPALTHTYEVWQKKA

Nc1nc(=O)c2nc(COc3ccc(C(=O)N[C@@H](CCC(=O)O)C(=O)O)cc3)cnc2[nH]1
growth inhibition (GI) [1]: Active | growth inhibition (GI) [2]: Active

Nc1nc(O)c2nc(CCSc3ccc(C(=O)N[C@@H](CCC(=O)O)C(=O)O)cc3)cnc2n1
Activity [3]: inactive | inhibition [4]: inactive | growth inhibition (GI) [5]: inactive | inhibition [6]: inactive | growth inhibition (GI) [7]: inactive

Nc1nc(=O)c2c([nH]1)NCC(CCNc1ccc(C(=O)N[C@@H](CCC(=O)O)C(=O)O)cc1)N2 (some centres not stated)
IC50 [1]: 0.7 ng/mL (≈ 1.52 nM)

COC(=O)c1ccc(SCCc2cnc3nc(N)[nH]c(=O)c3n2)cc1
growth inhibition (GI) [1]: inactive | growth inhibition (GI) [2]: inactive

Nc1nc(=O)c2c([nH]1)NCC(CCSc1ccc(C(=O)N[C@@H](CCC(=O)O)C(=O)O)cc1)N2 (some centres not stated)
IC50 [1]: 1.2 ng/mL (≈ 2.52 nM) | I50 [2]: 8 ×10⁻⁷ g/ml

Nc1nc(=O)c2nc(CSc3ccc(C(=O)N[C@@H](CCC(=O)O)C(=O)O)cc3)cnc2[nH]1
growth inhibition (GI) [1]: Active | growth inhibition (GI) [2]: Active

Nc1nc2ncc(CCSc3ccc(C(=O)O)cc3)nc2c(=O)[nH]1
growth inhibition (GI) [1]: inactive | growth inhibition (GI) [2]: inactive

Nc1nc(=O)c2c([nH]1)NCC(CCSc1ccc(C(=O)N[C@@H](CCC(=O)O)C(=O)O)cc1)=N2
Activity [3]: Active
